Hits are enriched below; roughly 2.3% of the tested compounds scored in any of these assays.
Rpn11 inh – Rpn11 (PSMD14) deubiquitinase inhibitors, primary screen, biochemical, fluorescence polarization, uHTS | 26S proteasome non-ATPase regulatory subunit 14 (Homo sapiens), O00487 | 360,000 compounds, 0.59% hits | human 26S proteasome, Ub4-pepOG fluorescence polarization; 20S core pre-blocked with epoxomicin | inhibition, % at 20 µM;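 active = inhibition at 20 µM, scaled to each plate's controls, above about 33%, limit read from the data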
MT1-MMP act inh – blockers of MT1-MMP proenzyme processing, primary screen, HT1080 RFP-PRO-GFP cells, GFP/RFP fluorescence; Matrix metalloproteinase-14 (Homo sapiens), P50281; GFP/RFP ratio fluorescence, overnight; percent of plate control window, DMSO zero; GFP/RFP ratio change, % at 20 µM; 360,000 compounds, 0.061% hits; AID 651647, 2012;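 active = GFP/RFP ratio change of at least 30% with cell ATP level not reduced by more than half and red fluorescence within 50% of control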
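Assay system: HT1080 cells carrying an RFP-PRO-GFP reporter | Dosing: Single dose of 20 µM compound, 1% DMSO final | Incubation: Cells overnight before dosing, compound overnight, 37 °C, 5% CO2 | Evaluation: GFP/RFP fluorescence ratio | Control set: DMSO and RFP-L50D-GFP cell wells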
SUMO1 PPI mod – modulators of SUMO1 protein-protein interactions, primary screen, biochemical, uHTS | SUMO1 binding to a labelled peptide, TR-FRET, 1 h | inhibition, % at 20 µM | 360,000 compounds, 0.33% hits; in the data active = inhibition above about 37%
DNMT1 block – human DNMT1 methyltransferase inhibitors, primary screen, biochemical, molecular beacon, fluorescence, HinP1I cleavage, uHTS. DNA (cytosine-5)-methyltransferase 1 (Homo sapiens), P26358. inhibition (reported as % activation of signal), % at 10 µM. 360,000 compounds, 0.83% hits; in the data active = inhibition above about 50%
Target sequence (P26358 504-1616 limits assumed): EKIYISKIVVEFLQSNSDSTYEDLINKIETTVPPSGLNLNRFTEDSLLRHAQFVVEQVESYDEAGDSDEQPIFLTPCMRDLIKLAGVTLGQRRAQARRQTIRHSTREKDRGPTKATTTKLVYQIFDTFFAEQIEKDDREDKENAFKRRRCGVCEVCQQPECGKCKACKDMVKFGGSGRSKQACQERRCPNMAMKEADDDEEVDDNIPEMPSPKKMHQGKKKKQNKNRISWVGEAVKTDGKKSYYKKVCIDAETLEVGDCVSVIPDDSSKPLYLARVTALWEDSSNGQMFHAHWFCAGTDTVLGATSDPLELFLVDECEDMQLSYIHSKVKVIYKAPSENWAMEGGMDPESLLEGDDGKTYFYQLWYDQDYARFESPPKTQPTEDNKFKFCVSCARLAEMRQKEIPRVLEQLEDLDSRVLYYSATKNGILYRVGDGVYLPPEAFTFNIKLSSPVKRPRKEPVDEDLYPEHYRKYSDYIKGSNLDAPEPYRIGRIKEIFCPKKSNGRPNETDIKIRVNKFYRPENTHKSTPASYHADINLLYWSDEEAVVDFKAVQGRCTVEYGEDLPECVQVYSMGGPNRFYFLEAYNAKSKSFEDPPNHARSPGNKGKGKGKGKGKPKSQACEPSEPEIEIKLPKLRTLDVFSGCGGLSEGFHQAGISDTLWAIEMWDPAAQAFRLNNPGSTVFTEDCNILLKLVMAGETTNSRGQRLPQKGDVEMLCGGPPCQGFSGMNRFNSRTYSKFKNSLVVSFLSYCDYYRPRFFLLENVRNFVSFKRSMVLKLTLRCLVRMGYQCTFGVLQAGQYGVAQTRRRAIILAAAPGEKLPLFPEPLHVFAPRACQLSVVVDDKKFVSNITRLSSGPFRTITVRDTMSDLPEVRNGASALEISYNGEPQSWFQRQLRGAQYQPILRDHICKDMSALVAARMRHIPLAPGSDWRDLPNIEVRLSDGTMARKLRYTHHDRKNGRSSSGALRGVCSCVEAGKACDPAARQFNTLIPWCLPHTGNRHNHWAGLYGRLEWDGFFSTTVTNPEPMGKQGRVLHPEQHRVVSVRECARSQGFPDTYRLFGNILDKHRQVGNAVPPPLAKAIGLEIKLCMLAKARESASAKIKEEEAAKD
CSN inh – inhibitors of CSN-mediated cullin deneddylation, primary screen, biochemical, fluorescence polarization, uHTS; AID 651999, 2013; 360,000 compounds, 0.38% hits; Purified CSN, SCF-Nedd8-OG deneddylation; COP9 signalosome complex subunit 5 (Homo sapiens), Q92905; inhibition, % at 12.5 µM;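 active = pattern-corrected inhibition above about 35%, with an unprinted fluorescence ratio check between 0.5 and 1.5, limit read from the data, passing the limit was not always enough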
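Assay system: Purified human Csn5 enzyme expressed in HEK293T cells | Amount: Enzyme 0.24 nM | Measured by: Fluorescence polarization readout | Medium: Tris/NaCl/DTT buffer, pH 7.5 | Compound dosing: One concentration, 12.5 µM, 0.25% DMSO | Times: 90 min incubation of compound, enzyme and substrate at room temperature | Control set: no-enzyme wells high, enzyme-with-substrate wells low | Read-out: % inhibition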
SKN-1 inh – suppressors of acrylamide-induced Pgst-4::GFP reporter in worms, primary screen, SKN-1 inhibitor project, whole organism, uHTS, GFP/RFP fluorescence ratio, strain VP596. C. elegans VP596 Pgst-4::GFP/RFP ratio, 24 h. inhibition, % at 21.8 µM. 360,000 compounds, 0.49% hits. AID 624304, 2012;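 active = interference check ratio from 0.5 to 1.5 plus GFP to RFP signal ratio inhibition reaching or exceeding a fixed threshold, cut at about 30% in these data, passing the limit was not always enough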
Rpn11 confirm – Rpn11 (PSMD14) deubiquitinase inhibitors, confirmation, biochemical, fluorescence polarization, single concentration; shares compounds with Rpn11 inh; purified human 26S proteasome, Ub4-pepOG fluorescence polarization; proteasome pretreated with epoxomicin; inhibition, % at 20 µM; 1,900 compounds, 29% hits
MMP-2 inh – MMP-2 enzyme inhibition, confirmation, counter-screen for RPN11 inhibitor project, biochemical, fluorescence, single concentration; shares compounds with Rpn11 inh; recombinant MMP-2, FRET peptide cleavage fluorescence; inhibition, % at 20 µM; 1,900 compounds, 4% hits; AID 602330, 2012;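 also: human MMP-2 activated beforehand with APMA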
Thrombin inh – bovine thrombin protease inhibition, confirmation, counter-screen for Rpn11 inhibitor project, biochemical, fluorescence polarization, single concentration | shares compounds with Rpn11 inh | bovine thrombin cleavage of Ub4-pepOG | inhibition, % at 20 µM | 1,900 compounds, 13% hits;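 active = mean inhibition at least 40% at 20 µM, or signal 3 deviations below plate average, so some actives read negative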
Hits are given with their value; – = inactive; · = not tested or not shown. Rule as the data show it, unless noted: active = inhibition above about 40%; inactive = the rest.

SMILES | Rpn11 inh | MT1-MMP act inh | SUMO1 PPI mod | DNMT1 block | CSN inh | SKN-1 inh | Rpn11 confirm | MMP-2 inh | Thrombin inh
Clc1ccc(-c2csc(Nc3cccnc3)n2)cc1 | – | – | – | – | – | – | · | · | ·
CCCCOC(=O)Nc1nnc(CCOCC)s1 | 34 | – | – | – | – | – | – | – | –
CC1=C(C(=O)N(C)C)CC(CC(=O)NC2CCCCC2)C(=O)N1Cc1ccc(F)cc1 (stereo not drawn) | – | – | – | – | – | – | · | · | ·
O=C(Nc1cc2c(oc1=O)CCCC2=O)c1cccc(Cl)c1 | – | – | – | – | – | – | · | · | ·
N#CCCN(Cc1ccccc1)C(C(=O)NC1CCCCC1)c1cc2ccccc2o1 (stereo not drawn) | – | – | – | – | – | – | · | · | ·
O=C(c1ccco1)N1CCN(C2c3ccccc3-c3ccccc32)CC1 | – | – | – | – | – | – | · | · | ·
C=CCn1c(=O)[nH]c2nc3cc(N=CN(C)C)c(C)cc3nc2c1=O | – | – | – | – | – | – | · | · | ·
COc1ccc(Cl)cc1NC(=O)c1cc(-c2ccco2)on1 | 46 | – | – | – | – | – | – | – | –
O=C(Nc1cccc(C(F)(F)F)c1)C1Cc2c(-c3ccccc3Oc3ccccc3)ccnc2O1 (stereo not drawn) | – | – | – | – | – | – | · | · | ·
COc1cc2ccccc2cc1C(=O)Nc1sc2c(c1C(N)=O)CCN(C(C)C)C2 | 45 | – | – | – | – | – | 69 | – | 46
Cn1ncc(Cl)c1C(=O)Nc1cccc(Cl)c1 | – | – | – | – | – | – | · | · | ·
CC(=O)C1=C(C)NC(SCC(=O)c2ccc(Cl)c(Cl)c2)=C(C#N)C1c1ccco1 (stereo not drawn) | 41 | – | – | – | – | – | – | 45 | –
COc1ccc(N2C(=O)c3ccccc3NC23CCCC3)cc1 | 37 | – | – | – | – | – | – | – | –
Cc1cccn2c(=O)c3cc(C(=O)NC4CCCC4)c(=N)n(C4CCCC4)c3nc12 | 134 | – | – | – | – | – | – | – | –
O=C(NCc1ccccc1)C1c2ccccc2OCC(=O)N1CCc1c[nH]c2ccccc12 (stereo not drawn) | · | – | – | · | – | – | · | · | ·
CC(C(=O)NC1CCCC1)n1c(C2CCCC2)nc2ccccc21 (stereo not drawn) | · | – | – | · | – | – | · | · | ·
COc1ccc(/C=C/C(=O)c2c(C)cc(C)[nH]c2=O)c2ccccc12 | 43.6 | – | – | – | – | – | – | – | –

Compound activity as filed in PubChem BioAssay.
